{
  "source": "paper PMC3781598",
  "about": "(Pharmaceutical research, 2013)",
  "key": {"[1]": {"experiment": "Aqueous solubility, shake-flask incubation method", "format": "physicochemical", "conditions": "phosphate-buffered saline, pH 7.4, aqueous buffer, thermodynamic from solid", "method_in_brief": "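Shake-flask equilibration of test compound in phosphate-buffered saline, pH 7.4, for 24 h at room temperature.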"}, "human CYP2A6 [2]": {"molecular_target": "T1, human CYP2A6 (Homo sapiens, UniProt P11509)", "T1 sequence (P11509 with tags, fused parts or gaps limits assumed)": "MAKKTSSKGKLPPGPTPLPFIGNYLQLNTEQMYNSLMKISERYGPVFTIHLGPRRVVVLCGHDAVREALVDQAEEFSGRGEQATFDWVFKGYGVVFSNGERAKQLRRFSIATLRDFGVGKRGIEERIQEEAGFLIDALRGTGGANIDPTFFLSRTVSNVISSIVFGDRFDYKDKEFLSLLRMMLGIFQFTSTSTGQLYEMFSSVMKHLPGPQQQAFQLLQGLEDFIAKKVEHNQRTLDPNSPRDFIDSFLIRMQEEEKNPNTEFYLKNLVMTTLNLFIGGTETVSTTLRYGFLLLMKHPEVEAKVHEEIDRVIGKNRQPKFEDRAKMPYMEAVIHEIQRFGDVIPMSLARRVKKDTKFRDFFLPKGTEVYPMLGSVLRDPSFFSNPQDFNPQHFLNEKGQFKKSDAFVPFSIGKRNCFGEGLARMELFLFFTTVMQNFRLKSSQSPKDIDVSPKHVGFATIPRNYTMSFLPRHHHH", "experiment": "Spectral ligand binding assay", "conditions": "for Kd 2A6: spectral titration, ≥ = minimal Kd value"}, "human CYP2A6 [3]": {"molecular_target": "T1, human CYP2A6", "experiment": "Coumarin metabolism assay"}, "CYP3A4": {"molecular_target": "CYP3A4 (Homo sapiens, UniProt P08684)", "sequence (P08684 2-503 limits assumed)": "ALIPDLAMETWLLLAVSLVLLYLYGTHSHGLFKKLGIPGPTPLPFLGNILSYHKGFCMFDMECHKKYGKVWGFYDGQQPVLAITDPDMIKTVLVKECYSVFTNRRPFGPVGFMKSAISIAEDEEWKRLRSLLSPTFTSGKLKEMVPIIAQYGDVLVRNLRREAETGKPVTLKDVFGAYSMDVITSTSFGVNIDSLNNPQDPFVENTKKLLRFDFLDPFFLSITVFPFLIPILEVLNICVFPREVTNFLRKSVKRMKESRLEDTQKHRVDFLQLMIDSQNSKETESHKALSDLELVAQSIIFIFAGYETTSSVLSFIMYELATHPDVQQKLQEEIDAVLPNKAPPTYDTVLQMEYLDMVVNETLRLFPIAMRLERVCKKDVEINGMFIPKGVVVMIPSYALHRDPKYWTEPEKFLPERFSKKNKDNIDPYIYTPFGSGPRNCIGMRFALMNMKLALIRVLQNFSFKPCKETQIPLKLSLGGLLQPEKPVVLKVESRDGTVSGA", "experiment": "Metabolic stability phenotyping with recombinantly expressed CYPs", "format": "in vitro ADME", "conditions": "recombinant CYP3A4, pH 7.4", "method_in_brief": "(§1)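 Each recombinant human CYP at 100 pmol/ml with 1 μM test compound in potassium phosphate pH 7.4, 3.33 mM MgCl2. Prewarmed 10 min at 37 °C, then started with NADPH regenerating system; no-NADPH buffer controls. Aliquots at 0–45 min quenched in methanol with buspirone internal standard. MS peak-area ratios gave ln(ratio)-vs-time slope, converted to T1/2. Duplicates.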"}, "[4]": {"experiment": "Metabolic stability in liver microsomes", "format": "in vitro ADME, human", "conditions": "for Percent Loss of Substrate / substrate remaining: human liver microsomes; for Percent Loss of Substrate: 1 μM, 20-minute incubation; for substrate remaining: at the end of 20 min; for half-life at 1 μM / microsomal CLint at 1 μM: human, liver microsomes, pH 7.4", "method_in_brief": "(§2)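 Pooled liver or lung microsomes (male B6C2F1 mouse, male Sprague-Dawley rat, human) at 1.0 mg protein/ml in 50 mM potassium phosphate pH 7.4, 3 mM MgCl2, 1 mM EDTA. […] Stopped at 0, 5, 10, 20 min with acetonitrile containing antipyrene, then LC/MS/MS. Single-exponential kel gave T1/2. CLint = kel × incubation volume/mg protein.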"}, "CYP2C19": {"molecular_target": "CYP2C19 (Homo sapiens, UniProt P33261)", "sequence (P33261 whole entry)": "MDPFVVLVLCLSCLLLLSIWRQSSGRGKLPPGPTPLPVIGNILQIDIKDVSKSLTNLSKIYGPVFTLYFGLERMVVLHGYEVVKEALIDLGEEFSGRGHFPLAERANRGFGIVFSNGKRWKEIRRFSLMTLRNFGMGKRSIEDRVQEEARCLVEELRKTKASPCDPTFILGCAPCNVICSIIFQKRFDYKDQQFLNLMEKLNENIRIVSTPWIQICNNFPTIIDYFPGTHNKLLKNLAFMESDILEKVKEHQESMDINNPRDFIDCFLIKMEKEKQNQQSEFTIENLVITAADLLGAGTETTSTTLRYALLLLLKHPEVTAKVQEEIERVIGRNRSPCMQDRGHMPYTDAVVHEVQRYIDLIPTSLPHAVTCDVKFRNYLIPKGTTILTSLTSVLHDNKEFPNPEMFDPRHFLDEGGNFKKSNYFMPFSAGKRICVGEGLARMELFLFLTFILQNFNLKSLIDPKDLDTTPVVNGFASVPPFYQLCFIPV", "experiment": "Metabolic stability phenotyping with recombinantly expressed CYPs", "format": "in vitro ADME", "conditions": "recombinant CYP2C19, pH 7.4", "method_in_brief": "as §1"}, "CYP2B6": {"molecular_target": "T2, CYP2B6 (Homo sapiens, UniProt P20813)", "T2 sequence (P20813 1-491)": "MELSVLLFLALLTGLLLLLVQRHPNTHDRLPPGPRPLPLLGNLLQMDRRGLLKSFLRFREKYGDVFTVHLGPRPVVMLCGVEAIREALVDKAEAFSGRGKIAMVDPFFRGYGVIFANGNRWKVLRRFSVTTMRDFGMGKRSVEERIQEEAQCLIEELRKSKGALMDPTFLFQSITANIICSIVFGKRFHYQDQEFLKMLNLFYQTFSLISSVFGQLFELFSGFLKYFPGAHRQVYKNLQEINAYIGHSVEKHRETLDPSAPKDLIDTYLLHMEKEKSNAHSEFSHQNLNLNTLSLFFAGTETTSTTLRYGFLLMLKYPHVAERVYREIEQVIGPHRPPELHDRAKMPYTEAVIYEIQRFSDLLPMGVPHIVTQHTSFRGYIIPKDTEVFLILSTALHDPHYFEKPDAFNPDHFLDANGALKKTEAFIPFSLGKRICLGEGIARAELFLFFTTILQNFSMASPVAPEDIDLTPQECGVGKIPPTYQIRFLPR", "experiment": "Metabolic stability phenotyping with recombinantly expressed CYPs", "format": "in vitro ADME", "conditions": "recombinant CYP2B6, pH 7.4", "method_in_brief": "as §1"}, "[5]": {"experiment": "Metabolic stability in lung microsomes", "format": "in vitro ADME", "conditions": "human lung microsomes, 1 μM, 20-minute incubation", "method_in_brief": "as §2"}, "[6]": {"experiment": "Metabolic stability in liver microsomes", "format": "in vitro ADME, male B6C2F1 mouse", "conditions": "for half-life at 1 μM / microsomal CLint at 1 μM: male, B6C2F1, mouse, liver microsomes, pH 7.4; for Percent Loss of Substrate: mouse liver microsomes, 1 μM, 20-minute incubation", "method_in_brief": "as §2"}, "hERG": {"molecular_target": "hERG (Homo sapiens, UniProt Q12809)", "sequence (Q12809 whole entry)": "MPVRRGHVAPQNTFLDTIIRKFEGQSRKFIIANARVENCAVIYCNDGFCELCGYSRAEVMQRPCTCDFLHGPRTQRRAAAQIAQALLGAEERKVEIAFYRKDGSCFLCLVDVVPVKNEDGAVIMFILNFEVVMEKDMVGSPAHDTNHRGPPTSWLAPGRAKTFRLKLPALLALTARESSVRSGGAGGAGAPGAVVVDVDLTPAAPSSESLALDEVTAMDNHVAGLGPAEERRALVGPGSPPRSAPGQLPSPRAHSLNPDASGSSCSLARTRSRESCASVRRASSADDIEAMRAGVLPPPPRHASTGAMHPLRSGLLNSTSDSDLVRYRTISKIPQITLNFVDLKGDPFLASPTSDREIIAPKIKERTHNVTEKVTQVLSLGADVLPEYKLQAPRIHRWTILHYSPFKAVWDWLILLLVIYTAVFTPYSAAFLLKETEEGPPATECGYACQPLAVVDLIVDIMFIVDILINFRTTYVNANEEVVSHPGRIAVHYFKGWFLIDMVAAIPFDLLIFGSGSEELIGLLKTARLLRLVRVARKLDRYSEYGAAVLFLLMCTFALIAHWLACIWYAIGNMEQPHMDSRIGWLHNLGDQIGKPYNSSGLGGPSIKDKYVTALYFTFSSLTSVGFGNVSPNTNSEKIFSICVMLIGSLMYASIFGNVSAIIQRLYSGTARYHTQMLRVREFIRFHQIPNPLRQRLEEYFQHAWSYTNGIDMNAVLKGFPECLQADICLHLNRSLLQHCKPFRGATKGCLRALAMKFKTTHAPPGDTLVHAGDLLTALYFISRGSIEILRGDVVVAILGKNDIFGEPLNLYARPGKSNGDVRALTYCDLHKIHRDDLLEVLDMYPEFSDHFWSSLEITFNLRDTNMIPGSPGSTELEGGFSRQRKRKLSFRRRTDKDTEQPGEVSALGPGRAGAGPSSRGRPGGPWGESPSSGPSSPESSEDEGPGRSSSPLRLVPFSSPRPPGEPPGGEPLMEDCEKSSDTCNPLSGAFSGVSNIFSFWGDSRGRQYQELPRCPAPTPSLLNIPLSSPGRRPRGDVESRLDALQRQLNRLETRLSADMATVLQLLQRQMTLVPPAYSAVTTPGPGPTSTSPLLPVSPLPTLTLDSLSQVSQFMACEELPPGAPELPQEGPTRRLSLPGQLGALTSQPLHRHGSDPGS", "experiment": "hERG patch clamp assay", "format": "cell-based", "conditions": "for inhibition at 10 µM: human", "method_in_brief": "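hERG inhibition by patch clamp, measured as block of the tail current. Highest test concentration was 10 μM.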"}, "CYP1A2": {"molecular_target": "T3, CYP1A2 (Homo sapiens, UniProt P05177)", "T3 sequence (P05177 2-516 limits assumed)": "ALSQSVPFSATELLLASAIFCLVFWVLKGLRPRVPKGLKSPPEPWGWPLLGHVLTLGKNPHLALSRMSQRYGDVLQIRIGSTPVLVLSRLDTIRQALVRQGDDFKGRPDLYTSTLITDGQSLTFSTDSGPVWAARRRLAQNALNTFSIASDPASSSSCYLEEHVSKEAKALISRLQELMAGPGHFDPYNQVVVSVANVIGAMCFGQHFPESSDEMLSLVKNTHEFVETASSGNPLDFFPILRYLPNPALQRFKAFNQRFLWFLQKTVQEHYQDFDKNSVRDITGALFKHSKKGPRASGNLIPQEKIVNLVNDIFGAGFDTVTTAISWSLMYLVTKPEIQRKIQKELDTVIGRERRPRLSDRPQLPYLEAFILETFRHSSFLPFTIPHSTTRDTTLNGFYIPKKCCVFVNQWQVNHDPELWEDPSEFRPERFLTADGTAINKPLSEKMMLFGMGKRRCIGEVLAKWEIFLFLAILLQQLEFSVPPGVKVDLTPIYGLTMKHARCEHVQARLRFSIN", "experiment": "Metabolic stability phenotyping with recombinantly expressed CYPs", "format": "in vitro ADME", "conditions": "for half-life at 1 μM: human, recombinant CYP1A2, pH 7.4", "method_in_brief": "as §1"}, "[7]": {"experiment": "Metabolic stability in lung microsomes", "format": "in vitro ADME, male Sprague-Dawley rat", "conditions": "for half-life at 1 μM / microsomal CLint at 1 μM: male, Sprague-Dawley, rat, lung microsomes, pH 7.4; for Percent Loss of Substrate: rat lung microsomes, 1 μM, 20-minute incubation", "method_in_brief": "as §2"}, "[8]": {"experiment": "Metabolic stability in lung microsomes", "format": "in vitro ADME, male B6C2F1 mouse", "conditions": "for half-life at 1 μM / microsomal CLint at 1 μM: male, B6C2F1, mouse, lung microsomes, pH 7.4; for Percent Loss of Substrate: mouse lung microsomes, 1 μM, 20-minute incubation", "method_in_brief": "as §2"}, "CYP2C9": {"molecular_target": "CYP2C9 (Homo sapiens, UniProt P11712)", "sequence (P11712 whole entry)": "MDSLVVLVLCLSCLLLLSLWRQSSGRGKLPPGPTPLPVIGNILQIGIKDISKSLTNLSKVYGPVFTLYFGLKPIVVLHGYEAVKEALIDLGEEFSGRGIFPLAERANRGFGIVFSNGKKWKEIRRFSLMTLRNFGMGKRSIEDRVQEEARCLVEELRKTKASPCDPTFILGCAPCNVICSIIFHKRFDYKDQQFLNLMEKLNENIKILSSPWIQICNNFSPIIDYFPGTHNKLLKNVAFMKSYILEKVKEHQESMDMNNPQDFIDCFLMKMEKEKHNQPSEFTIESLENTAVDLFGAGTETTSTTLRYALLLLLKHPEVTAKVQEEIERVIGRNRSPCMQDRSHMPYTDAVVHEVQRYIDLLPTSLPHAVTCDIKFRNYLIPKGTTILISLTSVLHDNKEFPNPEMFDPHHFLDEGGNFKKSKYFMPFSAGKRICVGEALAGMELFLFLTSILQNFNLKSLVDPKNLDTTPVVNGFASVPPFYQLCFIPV", "experiment": "Metabolic stability phenotyping with recombinantly expressed CYPs", "format": "in vitro ADME", "conditions": "recombinant CYP2C9, pH 7.4", "method_in_brief": "as §1"}},
  "note": "“Also recorded” adds a separate entry of the source.",
  "data": [
    {"smiles": "Fc1cccc(Cl)c1CN1CCOCC1", "note": "[Compound 7, 4-(2-chloro-6-fluorobenzyl)morpholine]", "values": [
      {"measurement": "solubility at 24 h", "setting": "[1]", "result": 184, "unit": "µM"},
      {"measurement": "spectral shift with 2A6", "setting": "human CYP2A6 [2]; follow-up titration of HTS hit, Figure 1D", "result": "no spectral shift"},
      {"measurement": "Kd 2A6", "setting": "human CYP2A6 [2]", "result": "did not cause a spectral shift; also recorded: No ^** Spectral Shift"},
      {"measurement": "Ki", "setting": "human CYP2A6 [3]", "result": 287, "unit": "µM"},
      {"measurement": "half-life at 1 μM", "setting": "CYP3A4", "result": 25, "unit": "min"},
      {"measurement": "Percent Loss of Substrate", "setting": "[4]", "result": 85.5, "unit": "%"},
      {"measurement": "substrate remaining", "setting": "[4]", "result": 14, "unit": "%"},
      {"measurement": "half-life at 1 μM", "setting": "[4]", "result": 7.6, "unit": "min"},
      {"measurement": "microsomal CLint at 1 μM", "setting": "[4]", "result": 91.4, "unit": "µL/min/mg"},
      {"measurement": "half-life at 1 μM", "setting": "CYP2C19", "result": 18, "unit": "min"},
      {"measurement": "half-life at 1 μM", "setting": "CYP2B6", "result": "< 5", "unit": "min"},
      {"measurement": "Percent Loss of Substrate", "setting": "[5]", "result": "No Loss/No Loss"},
      {"measurement": "half-life at 1 μM", "setting": "[6]", "result": 0.8, "unit": "min"},
      {"measurement": "microsomal CLint at 1 μM", "setting": "[6]", "result": 916, "unit": "µL/min/mg"},
      {"measurement": "Percent Loss of Substrate", "setting": "[6]", "result": "100/100%"},
      {"measurement": "IC50", "setting": "hERG", "result": "> 10", "unit": "µM"},
      {"measurement": "inhibition at 10 µM", "setting": "hERG", "result": 24.8, "unit": "%"},
      {"measurement": "half-life at 1 μM", "setting": "CYP1A2", "result": 20.2, "unit": "h"},
      {"measurement": "half-life at 1 μM", "setting": "[7]", "result": 1.5, "unit": "min"},
      {"measurement": "microsomal CLint at 1 μM", "setting": "[7]", "result": 478, "unit": "µL/min/mg"},
      {"measurement": "Percent Loss of Substrate", "setting": "[7]", "result": 100, "unit": "%"},
      {"measurement": "half-life at 1 μM", "setting": "[8]", "result": 1.3, "unit": "min"},
      {"measurement": "microsomal CLint at 1 μM", "setting": "[8]", "result": 551, "unit": "µL/min/mg"},
      {"measurement": "Percent Loss of Substrate", "setting": "[8]", "result": 100, "unit": "%"},
      {"measurement": "half-life at 1 μM", "setting": "CYP2C9", "result": 230, "unit": "min"}
    ]},
    {"smiles": "Clc1ccccc1CN1CCOCC1", "note": "[Compound 3, 4-(2-chlorobenzyl)morpholine]", "values": [
      {"measurement": "solubility at 24 h", "setting": "[1]", "result": 180, "unit": "µM"},
      {"measurement": "Kd 2A6", "setting": "human CYP2A6 [2]", "result": "No ^** Spectral Shift"},
      {"measurement": "Ki", "setting": "human CYP2A6 [3]", "result": "≥ 1000", "unit": "µM"},
      {"measurement": "half-life at 1 μM", "setting": "CYP3A4", "result": 33, "unit": "min"},
      {"measurement": "Percent Loss of Substrate", "setting": "[4]", "result": 47.0, "unit": "%"},
      {"measurement": "substrate remaining", "setting": "[4]", "result": 53, "unit": "%"},
      {"measurement": "half-life at 1 μM", "setting": "[4]", "result": 22.9, "unit": "min"},
      {"measurement": "microsomal CLint at 1 μM", "setting": "[4]", "result": 30.3, "unit": "µL/min/mg"},
      {"measurement": "half-life at 1 μM", "setting": "CYP2C19", "result": 13, "unit": "min"},
      {"measurement": "half-life at 1 μM", "setting": "CYP2B6", "result": "< 5", "unit": "min"},
      {"measurement": "Percent Loss of Substrate", "setting": "[5]", "result": "No Loss/No Loss"},
      {"measurement": "half-life at 1 μM", "setting": "[6]", "result": 1, "unit": "min"},
      {"measurement": "microsomal CLint at 1 μM", "setting": "[6]", "result": 687, "unit": "µL/min/mg"},
      {"measurement": "Percent Loss of Substrate", "setting": "[6]", "result": "100/100%"},
      {"measurement": "IC50", "setting": "hERG", "result": "> 10", "unit": "µM"},
      {"measurement": "inhibition at 10 µM", "setting": "hERG", "result": 13.9, "unit": "%"},
      {"measurement": "half-life at 1 μM", "setting": "CYP1A2", "result": 38.6, "unit": "h"},
      {"measurement": "Average T1/2 CYP1A2", "setting": "CYP1A2; recombinant enzyme 100 pmol/ml, 1 μM compound", "result": "essentially no loss"},
      {"measurement": "half-life at 1 μM", "setting": "[7]", "result": 2.4, "unit": "min"},
      {"measurement": "microsomal CLint at 1 μM", "setting": "[7]", "result": 283, "unit": "µL/min/mg"},
      {"measurement": "Percent Loss of Substrate", "setting": "[7]", "result": 99.8, "unit": "%"},
      {"measurement": "half-life at 1 μM", "setting": "[8]", "result": 1.6, "unit": "min"},
      {"measurement": "microsomal CLint at 1 μM", "setting": "[8]", "result": 433, "unit": "µL/min/mg"},
      {"measurement": "Percent Loss of Substrate", "setting": "[8]", "result": 99.9, "unit": "%"},
      {"measurement": "half-life at 1 μM", "setting": "CYP2C9", "result": 476, "unit": "min"}
    ]}
  ]
}
